ChEMBL document CHEMBL2331318, “Azide-alkyne cycloaddition en route to 1H-1,2,3-triazole-tethered 7-chloroquinoline-isatin chimeras: synthesis and antimalarial evaluation” (Eur J Med Chem, 2013)

These molecules were tested on Plasmodium falciparum (assay: In vitro antimalarial activity against ring stage of chloroquine-resistant Plasmodium falciparum W2 cultured in medium containing 10% human serum assessed as inhibition of parasite growth after 48 hrs by YOYO-1 dye based flow cytometry). Settings: W2, 48 h.
Assay type: functional, organism-based
Method in brief: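 Ring-stage microwell cultures were exposed to a range of compound concentrations for 48 h, with 0.1% DMSO maximum and in the no-inhibitor controls. Cells were fixed in 1% formaldehyde/PBS pH 7.4 for 48 h at room temperature, then stained with 1 nM YOYO-1 in 0.1% Triton X-100/PBS. Parasitemia was counted by flow cytometry, and IC50 obtained by nonlinear regression of % control parasitemia from duplicate experiments.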

Row | Structure (SMILES) | IC50 [µM]
1 | O=C1C(=O)N(Cc2cnnn2CCNc2ccnc3cc(Cl)ccc23)c2ccccc21 | 3.07
2 | O=C1C(=O)N(Cc2cnnn2CCNc2ccnc3cc(Cl)ccc23)c2ccc(F)cc21 | 2.3
3 | O=C1C(=O)N(Cc2cnnn2CCNc2ccnc3cc(Cl)ccc23)c2ccc(Cl)cc21 | 1.37
4 | O=C1C(=O)N(Cc2cnnn2CCNc2ccnc3cc(Cl)ccc23)c2ccc(Br)cc21 | 1.73
5 | Cc1ccc2c(c1)C(=O)C(=O)N2Cc1cnnn1CCNc1ccnc2cc(Cl)ccc12 | 1.63
6 | O=C1C(=O)N(Cc2cnnn2CCCNc2ccnc3cc(Cl)ccc23)c2ccccc21 | 3.85
7 | O=C1C(=O)N(Cc2cnnn2CCCNc2ccnc3cc(Cl)ccc23)c2ccc(F)cc21 | 1.35
8 | O=C1C(=O)N(Cc2cnnn2CCCNc2ccnc3cc(Cl)ccc23)c2ccc(Cl)cc21 | 1.21
9 | O=C1C(=O)N(Cc2cnnn2CCCNc2ccnc3cc(Cl)ccc23)c2ccc(Br)cc21 | 1.66
10 | Cc1ccc2c(c1)C(=O)C(=O)N2Cc1cnnn1CCCNc1ccnc2cc(Cl)ccc12 | 1.3
11 | O=C1C(=O)N(Cc2cnnn2-c2ccnc3cc(Cl)ccc23)c2ccccc21 | > 5
12 | O=C1C(=O)N(Cc2cnnn2-c2ccnc3cc(Cl)ccc23)c2ccc(F)cc21 | > 5
13 | O=C1C(=O)N(Cc2cnnn2-c2ccnc3cc(Cl)ccc23)c2ccc(Cl)cc21 | > 5
14 | O=C1C(=O)N(Cc2cnnn2-c2ccnc3cc(Cl)ccc23)c2ccc(Br)cc21 | > 5
15 | Cc1ccc2c(c1)C(=O)C(=O)N2Cc1cnnn1-c1ccnc2cc(Cl)ccc12 | > 5
